PubChem BioAssay
Records with an inconclusive call do not appear.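 How the source made its calls, unless noted: active means RAM network inhibition above 8.4% in each of two replicates, 3 SD over the compound average; inconclusive means above 8.4% inhibition in only one replicate; inactive means 8.4% inhibition or less in each replicate.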

Legend:
[1] = S. cerevisiae growth inhibition in permissive medium (OD615), pilot counter-assay for S. cerevisiae lifespan shortening project, permissive growth control (AID 705;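 active means growth inhibition above 25% in both replicates, a cutoff set 3 SD above the mean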); conditions: OD615, 24 h, at 10 µM, hits give high values
In short: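 System: Engineered DeaD yeast | Buffer or medium: SC raffinose/galactose permissive medium | Incubation: Cells pre-grown 4 h, then 24 h compound exposure, 30 °C humidified | Measured by: Absorbance (optical density) at 615 nm | Read-out: Reduction in yeast growth (OD615)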

[2] = S. cerevisiae growth inhibition in restrictive medium, OD615, pilot screen, restrictive growth control, yeast lifespan reduction project (AID 706;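 active means growth inhibition above a set limit, 3 SD over mean compound inhibition, in both replicates, cut at about 43% in these data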;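 further: modified DeaD lifespan yeast strain shifted to restrictive glucose medium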); conditions: OD615, 48 h, at 10 µM, hits give high values
In short: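 Material: modified S. cerevisiae; Medium: glucose-based CSMM-D restrictive medium; Compound dosing: one concentration, 10 µM final, 0.25% DMSO; Incubation: 48 h compound exposure at 30 °C; Measured by: OD615.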

[3] = doxorubicin toxicity protection in MRP-1 cells – H69AR cells, CellTiter-Glo, duplicate, MRP-1 activator project, pilot screen (AID 807;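 active means viability increase at or above a cutoff of the median across tested compounds plus 3 SD, cut at about 8.5% in these data, passing the limit was not always enough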;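 further: compound pretreatment 18-22 h then 72 h combined with doxorubicin; 0% = doxorubicin alone and 100% = vehicle without doxorubicin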); conditions: H69AR viability with doxorubicin, CellTiter-Glo luminescence; at 10 µM; hits give high values
[4] = viability of HCT116 without oncogenic beta-catenin – human colon tumor cells, pilot screen (AID 823;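 active means cell viability at or below a set limit in both duplicate runs, the limit being the all-compound median minus 4 SD, cut at about 23% in these data, passing the limit was not always enough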;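 further: 0% = wells killed by 20 µM Hyamine and 100% = untreated DMSO cell wells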); conditions: HCT116 beta-catenin knockout viability, CellTiter-Glo, 60 h; at 10 µM; hits give low values
[5] = viability of PTEN-null HCT116 cells – cell-based, HCT116 clonal line, CellTiter-Glo, pilot screen (AID 824;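 active means viability at or below 27.92% in each of two runs, the all-compound median minus 4 SD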;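 further: 0% = 20 µM Hyamine control and 100% = vehicle cell control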); conditions: HCT116 PTEN-deleted viability, 60 h, at 10 µM, hits give low values
[6] = RAM pathway blockade in budding yeast – dse1pr::URA3 reporter, 5-FOA selection, pilot screen (AID 869;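 active means inhibition over a set limit, the all-compound mean plus 3 SD, in both replicate runs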;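 further: 0% = DMSO wells with no growth and 100% = 10 µM 1-NA-PP1 with full growth; RAM network block rescues cells from 5-FOA so hits raise OD615 growth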); conditions: S. cerevisiae dse1pr::URA3 5-FOA growth, OD615, 2 d; at 10 µM; hits give high values; strain carries analog-sensitive mutant Cbk1 kinase
[7] = RAM signaling pathway blockade in yeast – S. cerevisiae, Pdr1DBD-CYC8 efflux-inhibited sensitized strain, primary screen (AID 1298);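 further: 0% = DMSO untreated cells without growth and 100% = 10 µM 1-NA-PP1 full growth; higher means more yeast growth rescued from 5-FOA killing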; conditions: S. cerevisiae cbk1-as DSE1-URA3 strain, 5-FOA growth OD615, 2 d; at 50 µM; hits give high values

COc1ccccc1CNC(=O)c1cnc2sccn2c1=O
inactive: growth inhibition [1] -5.31% | growth inhibition [2] -12.4% | viability increase [3] -2.45% | viability [4] 107% | viability [5] 90.3% | inhibition [6] 2.37% | RAM network inhibition [7] 2.72%

Cc1nc2nc[nH]c2cc1Br
inactive: growth inhibition [1] 5.74% | growth inhibition [2] 6.22% | viability increase [3] -2.75% | viability [4] 97.8% | viability [5] 100% | inhibition [6] 0.705% | RAM network inhibition [7] -0.41%

O=C1C(=C(O)c2ccccc2)C(=O)c2ccccc21
inactive: growth inhibition [1] -20.4% | growth inhibition [2] 2.15% | viability increase [3] -3.04% | viability [4] 107% | viability [5] 103% | inhibition [6] -0.26% | RAM network inhibition [7] -1.88%

COc1ccccc1NC(=O)C1=C(C)Nc2nc(-c3cccs3)nn2C1c1cccnc1 (stereo not drawn)
inactive: growth inhibition [1] -13.7% | growth inhibition [2] -9.57% | viability increase [3] -5.67% | viability [4] 86.7% | viability [5] 91.4% | inhibition [6] 2.23% | RAM network inhibition [7] 4.86%

CCOC(=O)N1CCC(N2C(=O)c3ccccc3C2Nc2cc(OC)c(OC)c(OC)c2)CC1 (stereo not drawn)
inactive: growth inhibition [1] 6.9% | growth inhibition [2] 8.61% | viability increase [3] -4.12% | viability [4] 92.2% | viability [5] 79.2% | inhibition [6] 0.24% | RAM network inhibition [7] 0.78%

CCOC(=O)c1sc(NC(=O)COC(=O)c2ccco2)nc1C
inactive: growth inhibition [1] 4.37% | growth inhibition [2] -12.7% | viability increase [3] -6.43% | viability [4] 87.7% | viability [5] 89.6% | inhibition [6] 1.39% | RAM network inhibition [7] 4.87%

CCOc1ccc(-c2nnc3n2N=C(c2ccc(OC)cc2)CS3)cc1
inactive: growth inhibition [1] -2.4% | growth inhibition [2] -3.84% | viability increase [3] -5.29% | viability [4] 84% | viability [5] 82% | inhibition [6] 1.72% | RAM network inhibition [7] 5.3%

CC(C)Oc1ccc(/C(O)=C2/C(=O)C(=O)N(CCCN3CCOCC3)C2c2ccncc2)cc1 (stereo not drawn)
inactive: growth inhibition [1] -3.48% | growth inhibition [2] -4.07% | viability increase [3] -3.89% | viability [4] 93.3% | viability [5] 89.3% | inhibition [6] 0.95% | RAM network inhibition [7] -0.41%

CCOc1ccccc1NC(=O)CSc1nnc(-c2ccccn2)n1Cc1ccco1
inactive: growth inhibition [1] -4.62% | growth inhibition [2] 11.5% | viability increase [3] -1.92% | viability [4] 96.9% | viability [5] 98.5% | inhibition [6] 0.955% | RAM network inhibition [7] 3.98%

O=C(NC1CC1)c1ccc(CSCc2cccc(F)c2)o1
inactive: growth inhibition [1] 3.53% | growth inhibition [2] 3.37% | viability increase [3] -2.78% | viability [4] 82.3% | viability [5] 86.3% | inhibition [6] 1.08% | RAM network inhibition [7] 4.29%

Cc1nnc(SCCn2c(N(C)Cc3ccccc3)nc3c2c(=O)[nH]c(=O)n3C)s1
inactive: growth inhibition [1] -9.54% | growth inhibition [2] -5.15% | viability increase [3] -3.65% | viability [4] 99.8% | viability [5] 97.5% | inhibition [6] 2.33% | RAM network inhibition [7] 5.64%

COc1ccc(-n2c(Cc3cccn3C)nnc2SCC(=O)Nc2ccc3c(c2)OCCO3)cc1
inactive: growth inhibition [1] 4.97% | growth inhibition [2] 8.29% | viability increase [3] -1.74% | viability [4] 103% | viability [5] 94.6% | inhibition [6] 1.61% | RAM network inhibition [7] 6.11%

O=C(Cn1c(-c2cncs2)nc2ccccc21)NCCc1ccccc1
inactive: growth inhibition [1] -6.77% | growth inhibition [2] -8.58% | viability increase [3] -2.77% | viability [4] 99.6% | viability [5] 92.7% | inhibition [6] 1.25% | RAM network inhibition [7] 4.43%

COc1ccccc1NC(=O)N1CCN(c2ccc3nncn3n2)CC1
inactive: growth inhibition [1] -3.47% | growth inhibition [2] 0.79% | viability increase [3] 0.48% | viability [4] 106% | viability [5] 103% | inhibition [6] -0.315% | RAM network inhibition [7] 0.69%

COc1ccccc1NC(=O)CSc1ncn[nH]1
inactive: growth inhibition [1] -3.71% | growth inhibition [2] -11% | viability increase [3] 1.06% | viability [4] 98.2% | viability [5] 101% | inhibition [6] -0.045% | RAM network inhibition [7] 2.9%

CC1CN(Cc2nc3c(c(=O)n(C)c(=O)n3C)n2Cc2ccccc2)CC(C)O1 (stereo not drawn)
inactive: growth inhibition [1] -2.62% | growth inhibition [2] 3.58% | viability increase [3] -0.81% | viability [4] 106% | viability [5] 100% | inhibition [6] 0.15% | RAM network inhibition [7] 2.1%

Cc1ccc(C(C(=O)NC2CCCCC2)N2CCCC2)cc1 (stereo not drawn)
inactive: growth inhibition [1] -4.08% | growth inhibition [2] -8.76% | viability increase [3] -3.02% | viability [4] 88.9% | viability [5] 93% | inhibition [6] 0.835% | RAM network inhibition [7] 8.97%

COc1ccccc1NC(=O)C1=C(C)Nc2nnnn2C1c1cccc(C)c1 (stereo not drawn)
inactive: growth inhibition [1] -13.2% | growth inhibition [2] -18.7% | viability increase [3] -5.73% | viability [4] 82.3% | viability [5] 80.8% | inhibition [6] 3.79% | RAM network inhibition [7] 2.19%

CCOC(=O)C1CCCN(C(=O)Cn2nc(Cc3cccnc3)c3ccccc3c2=O)C1 (stereo not drawn)
inactive: growth inhibition [1] 3.18% | growth inhibition [2] -7.92% | viability increase [3] 1.09% | viability [4] 99.5% | viability [5] 102% | inhibition [6] 2.21% | RAM network inhibition [7] 2.19%

CC(C)CCNC(=O)Cn1c(=O)oc2cc(S(=O)(=O)N3CCc4ccccc43)ccc21
inactive: growth inhibition [1] -6.32% | growth inhibition [2] -5.12% | viability increase [3] -5.87% | viability [4] 71.8% | viability [5] 62.5% | inhibition [6] 1.15% | RAM network inhibition [7] 1.07%

CCc1nnc(NC(=O)C(C)Sc2ccccc2)s1 (stereo not drawn)
inactive: growth inhibition [1] 6.98% | growth inhibition [2] 18.9% | viability increase [3] 1.53% | viability [4] 99.3% | viability [5] 98.1% | inhibition [6] 1.98% | RAM network inhibition [7] -0.83%

CCOc1ccc(-n2c(Cc3cc(=O)[nH]c(=O)[nH]3)nnc2SC(C)C(=O)OC)cc1 (stereo not drawn)
inactive: growth inhibition [1] -4.41% | growth inhibition [2] 2.84% | viability increase [3] 0.2% | viability [4] 101% | viability [5] 103% | inhibition [6] 0.31% | RAM network inhibition [7] 3.49%

COC(=O)c1oc2ccc(Br)cc2c1NC(=O)CCCN1C(=O)c2ccccc2C1=O
inactive: growth inhibition [1] -10.3% | growth inhibition [2] -14.3% | viability increase [3] 0.98% | viability [4] 97.7% | viability [5] 98.5% | inhibition [6] 2.69% | RAM network inhibition [7] 7.77%

COc1cc(-c2nc(-c3cccc(C)c3)no2)cc(OC)c1OC
inactive: growth inhibition [1] -5.34% | growth inhibition [2] -14.7% | viability increase [3] 0.46% | viability [4] 81.3% | viability [5] 81% | inhibition [6] 2.26% | RAM network inhibition [7] 9.46%
